Measured values: publication PMC3904508 (Lab on a chip, 2013)

How the values were obtained:
Type in all cases: cell-based
[1] = target: T1, human CFTR (Homo sapiens, UniProt P13569); assay: Single-shot microfluidics YFP fluorescence iodide influx assay, CFTR
[2] = target: T2, human TMEM16A (Homo sapiens, UniProt Q5XXA6, DEL476-501); assay: Single-shot microfluidics YFP fluorescence iodide influx assay, TMEM16A; conditions: TMEM16A-expressing FRT cells; fitted dose-response, Fig. 4B
T2 sequence (Q5XXA6 with tags, fused parts or gaps isoform Q5XXA6-5 DEL539-564): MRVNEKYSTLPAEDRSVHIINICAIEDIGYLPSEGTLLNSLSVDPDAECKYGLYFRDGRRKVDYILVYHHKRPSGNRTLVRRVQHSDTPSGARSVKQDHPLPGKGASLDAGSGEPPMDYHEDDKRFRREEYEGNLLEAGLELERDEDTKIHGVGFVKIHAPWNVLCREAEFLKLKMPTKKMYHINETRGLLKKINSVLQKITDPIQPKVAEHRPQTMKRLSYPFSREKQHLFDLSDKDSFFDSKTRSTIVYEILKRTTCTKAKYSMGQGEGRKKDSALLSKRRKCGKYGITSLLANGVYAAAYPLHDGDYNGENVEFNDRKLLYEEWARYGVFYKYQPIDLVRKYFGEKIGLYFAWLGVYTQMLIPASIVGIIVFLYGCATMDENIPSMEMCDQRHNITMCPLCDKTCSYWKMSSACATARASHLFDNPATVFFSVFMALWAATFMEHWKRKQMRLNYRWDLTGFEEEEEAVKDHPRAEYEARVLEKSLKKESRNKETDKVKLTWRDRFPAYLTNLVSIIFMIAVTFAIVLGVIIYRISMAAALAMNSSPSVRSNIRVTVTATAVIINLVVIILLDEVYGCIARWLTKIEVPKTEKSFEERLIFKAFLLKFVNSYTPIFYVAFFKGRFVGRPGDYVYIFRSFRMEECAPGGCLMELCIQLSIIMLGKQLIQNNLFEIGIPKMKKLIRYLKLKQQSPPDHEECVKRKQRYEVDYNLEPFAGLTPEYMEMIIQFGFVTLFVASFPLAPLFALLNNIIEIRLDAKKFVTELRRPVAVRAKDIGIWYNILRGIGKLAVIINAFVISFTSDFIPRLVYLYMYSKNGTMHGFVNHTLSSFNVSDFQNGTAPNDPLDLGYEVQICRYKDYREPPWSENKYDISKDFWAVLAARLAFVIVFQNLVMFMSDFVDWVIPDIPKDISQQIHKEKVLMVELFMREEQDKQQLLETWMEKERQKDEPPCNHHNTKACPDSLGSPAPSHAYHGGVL
Summary of the method: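 FRT cells stably co-expressing human TMEM16A (abc isoform) and YFP-F46L/H148Q/I152L were grown 8–24 h at 37 °C under perfusion on fibronectin-coated coverglass. Cells were perfused 10 min with a gradient between PBS and PBS containing 30 μM test compound. Solution was then switched to 70 mM I− plus 50 μM ATP. YFP fluorescence was imaged at 2 Hz, and the Hill equation was fitted.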

[3] = target: T1, human CFTR; assay: Conventional plate reader YFP fluorescence iodide influx assay, CFTR

T1 sequence (P13569 whole entry): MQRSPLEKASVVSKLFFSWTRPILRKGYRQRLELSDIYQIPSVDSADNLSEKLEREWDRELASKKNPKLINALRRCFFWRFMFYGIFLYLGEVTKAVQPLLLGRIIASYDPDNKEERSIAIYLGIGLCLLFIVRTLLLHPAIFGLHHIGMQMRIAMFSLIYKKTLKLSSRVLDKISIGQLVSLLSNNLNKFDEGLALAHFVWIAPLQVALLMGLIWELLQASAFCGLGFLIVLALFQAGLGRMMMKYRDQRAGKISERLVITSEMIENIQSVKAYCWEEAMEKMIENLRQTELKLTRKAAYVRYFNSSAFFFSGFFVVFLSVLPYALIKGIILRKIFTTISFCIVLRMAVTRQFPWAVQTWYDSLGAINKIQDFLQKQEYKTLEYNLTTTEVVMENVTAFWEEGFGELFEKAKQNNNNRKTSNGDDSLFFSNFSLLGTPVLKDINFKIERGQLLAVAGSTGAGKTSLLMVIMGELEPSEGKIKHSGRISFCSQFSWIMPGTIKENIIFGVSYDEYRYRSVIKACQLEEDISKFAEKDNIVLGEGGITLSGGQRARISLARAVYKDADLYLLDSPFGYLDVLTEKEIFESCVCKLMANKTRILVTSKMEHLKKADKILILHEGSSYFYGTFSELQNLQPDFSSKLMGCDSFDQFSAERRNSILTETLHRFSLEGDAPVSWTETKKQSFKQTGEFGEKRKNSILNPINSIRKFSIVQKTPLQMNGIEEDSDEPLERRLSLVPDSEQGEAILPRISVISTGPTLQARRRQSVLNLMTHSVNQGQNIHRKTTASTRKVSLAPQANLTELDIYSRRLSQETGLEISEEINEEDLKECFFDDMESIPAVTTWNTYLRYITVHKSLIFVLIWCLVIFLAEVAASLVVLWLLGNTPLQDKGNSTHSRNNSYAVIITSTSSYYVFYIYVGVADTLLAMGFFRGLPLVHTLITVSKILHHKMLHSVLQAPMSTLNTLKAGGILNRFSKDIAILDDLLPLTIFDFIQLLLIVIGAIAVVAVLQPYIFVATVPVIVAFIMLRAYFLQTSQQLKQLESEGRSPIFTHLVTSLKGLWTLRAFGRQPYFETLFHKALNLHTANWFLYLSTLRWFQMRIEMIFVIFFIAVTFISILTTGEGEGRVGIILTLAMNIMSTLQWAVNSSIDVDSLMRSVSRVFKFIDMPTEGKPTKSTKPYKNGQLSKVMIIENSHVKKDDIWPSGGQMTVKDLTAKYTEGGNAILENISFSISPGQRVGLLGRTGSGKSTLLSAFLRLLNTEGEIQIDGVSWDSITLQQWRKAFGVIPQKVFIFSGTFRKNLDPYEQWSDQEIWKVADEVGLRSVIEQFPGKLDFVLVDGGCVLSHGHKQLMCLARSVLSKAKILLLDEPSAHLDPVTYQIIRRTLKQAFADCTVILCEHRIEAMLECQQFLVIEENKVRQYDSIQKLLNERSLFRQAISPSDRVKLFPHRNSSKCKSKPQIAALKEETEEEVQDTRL

With CFTRinh-172 the “nH (Hill coefficient, CFTR inhibition, single-shot microfluidics)” value ([1]; CFTR-expressing FRT cells, 5 μM forskolin, fitted dose-response, Fig. 3E) was 1.4.
`CCc1c(C)nc(SCC(=O)Nc2nc(-c3ccc(OC)cc3)cs2)[nH]c1=O` [TMinh-A01] was tested, and the “nH (Hill coefficient, TMEM16A inhibition, single-shot microfluidics)” value [2] was 2.2.
`C=C[C@@]1(C)CC(=O)[C@]2(O)[C@@]3(C)[C@@H](O)CCC(C)(C)[C@@H]3[C@H](O)[C@H](OC(C)=O)[C@@]2(C)O1` [forskolin] was tested, and the IC50 [1] was 3.2 ± 0.2 µM, the “nH (Hill coefficient, CFTR activation, single-shot microfluidics)” value ([1]; CFTR-expressing FRT cells, fitted dose-response, Fig. 3C) was 1.8 and the IC50 [3] was 2.9 ± 0.4 µM.
